Bioassay records: PubChem BioAssay, several laboratories
PolyA inhibitor: blocks polyadenylation in yeast reporter cells; AID 1875; actives 0.02% (n = 300,000); S. cerevisiae SKY197-pL101 polyadenylation reporter, beta-gal luminescence; efflux-impaired pdr1/pdr3 knockout yeast; score 100 = 6 SD above DMSO; activity score, % at 12 µM;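 active = lowest replicate activity score at least 50, where 100 means six control SD above control mean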;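 also: yeast exposed to compound for 9 h at 30 °C; higher score means more reporter readthrough which indicates perturbed polyadenylation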
A3A deaminase: human APOBEC3A DNA deaminase inhibition; P31941; recombinant A3A, FAM/TAMRA ssDNA deamination fluorescence; inhibition, % at 20 µM; actives 0.41% (n = 330,000); AID 493011;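 active = at least 40% inhibition at 20 µM here, with at most 30% in a related deaminase screen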;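 also: plate controls were A3A with DMSO for no effect and wells lacking A3A enzyme for full effect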
UCH37 DUB inh: blocks the human deubiquitinase UCH37; Q9Y5K5; AID 588478; actives 0.33% (n = 330,000); purified proteasome/UCH37, Ub-AMC cleavage fluorescence; inhibition, % (no concentration beside the values);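 active = mean inhibition over replicate wells above about 20%, limit read from the data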;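 also: 0% = compound-free wells with enzyme and 100% = wells lacking proteasome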
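Test system – human UCH37 enzyme supplied as purified proteasome complex · Incubation – 30 min preincubation with enzyme, 25 min cleavage at room temperature · Detection – AMC fluorescence from Ub-AMC cleavage, excitation 355 nm, emission 460 nm · Benchmarks – no-proteasome wells (full inhibition) and compound-free wells (no inhibition)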
Arr AP2 block: blocks beta-arrestin peptide binding to AP2 adaptin; FITC-arrestin peptide / GST-AP2 beads, flow cytometry; AP2 beta2 appendage carries R879A mutation; inhibition, % at 10 µM; actives 0.31% (n = 340,000);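 active = inhibition above a set limit, near 3 SD of compounds lacking own fluorescence, cut at about 54% in these data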;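 also: plate controls were DMSO wells for no effect and 5 µM unlabelled arrestin peptide for full effect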
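System: GST-AP2 R879A glutathione beads; medium: PBS, Tween 20 0.05%, BSA 0.1%; reagent: fluorescein-tagged arrestin peptide at 50 nM final; schedule: pre-incubation 12 min, peptide binding 1 h, room temperature; detection: flow cytometry, FL1 (488/535 nm); read-out: inhibition as reduced fluorescein signal on beads, percent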
AHR act: activators of human aryl hydrocarbon receptor. activation, % at 5 µM. actives 2.5% (n = 320,000). AHR-responsive luciferase reporter cells, luminescence; in the data active = activation above about 47%;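 also: 0% = vehicle wells and 100% = reference agonist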
Target sequence (P35869 whole entry, looked up): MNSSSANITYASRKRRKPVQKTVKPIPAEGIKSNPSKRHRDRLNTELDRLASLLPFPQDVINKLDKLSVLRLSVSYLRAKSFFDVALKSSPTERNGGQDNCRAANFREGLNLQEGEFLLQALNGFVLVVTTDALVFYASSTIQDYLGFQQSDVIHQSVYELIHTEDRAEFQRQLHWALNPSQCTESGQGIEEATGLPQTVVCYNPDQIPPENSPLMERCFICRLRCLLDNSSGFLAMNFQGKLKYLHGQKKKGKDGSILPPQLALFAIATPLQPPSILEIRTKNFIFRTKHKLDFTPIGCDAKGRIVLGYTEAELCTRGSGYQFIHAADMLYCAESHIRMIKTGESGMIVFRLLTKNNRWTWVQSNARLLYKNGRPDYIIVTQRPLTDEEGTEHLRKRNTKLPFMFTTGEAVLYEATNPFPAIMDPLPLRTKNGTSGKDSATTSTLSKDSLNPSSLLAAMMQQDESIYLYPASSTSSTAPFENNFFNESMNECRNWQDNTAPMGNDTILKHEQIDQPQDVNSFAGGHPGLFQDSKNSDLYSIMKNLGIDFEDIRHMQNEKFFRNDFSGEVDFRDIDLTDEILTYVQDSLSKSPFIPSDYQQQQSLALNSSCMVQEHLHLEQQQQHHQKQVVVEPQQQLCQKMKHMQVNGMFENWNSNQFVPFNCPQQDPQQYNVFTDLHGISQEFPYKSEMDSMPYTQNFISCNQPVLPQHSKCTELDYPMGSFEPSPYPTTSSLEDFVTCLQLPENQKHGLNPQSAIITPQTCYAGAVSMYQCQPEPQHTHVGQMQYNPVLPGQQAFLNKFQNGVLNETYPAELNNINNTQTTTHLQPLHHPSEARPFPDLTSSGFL
A3G deaminase: blocks human APOBEC3G single-stranded DNA deamination; Q9HC16; recombinant A3G, ssDNA deamination FAM/TAMRA fluorescence; inhibition, % at 20 µM; actives 0.28% (n = 330,000); AID 493012;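 active = inhibition of at least 40% at 20 µM, with no more than 30% in the related APOBEC3A deaminase screen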;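 also: plate controls were DMSO wells with A3G for no effect and wells lacking A3G enzyme for full effect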
* = called active by the depositor; · = not tested or not shown. Only some compounds are listed: those with a hit (about 3.4% of all), similar ones and a draw of the others.

SMILES	PolyA inhibitor	A3A deaminase	UCH37 DUB inh	Arr AP2 block	AHR act	A3G deaminase
CC(=O)Nc1ccc(-c2cn3cc(C)ccc3n2)cc1	23	-4	-28	6	-5	-6
Cc1cc(N)n2ncc(-c3ccc(F)cc3)c2n1	-10	0	-25	-3	45	0
COc1ccccc1NC(=S)N(Cc1ccco1)Cc1cc2cccc(C)c2[nH]c1=O	-18	1	4	-4	48*	1
O=C(NN=Cc1c[nH]c2ccccc12)c1cccc(O)c1	·	·	7	·	·	·
Cn1ncc([N+](=O)[O-])c1C(=O)Nc1ccc(Cl)cc1	-9	-2	1	38	72*	-9
COc1cccc2cc(C(=O)c3ccccc3)oc12	-40	-1	5	11	-1	-3
COc1ccccc1Nc1nc(-c2cccs2)cs1	-10	4	2	15	43	5
C=CCN1C(=O)C(Cc2ccc(F)cc2)SC1=NN=Cc1ccco1 (configuration not stated)	·	·	2	·	·	·
N#Cc1c(N=Cc2ccc(Br)s2)sc2c1CCC2	·	·	0	·	·	·
Cc1ccc2nc(N(CCN(C)C)C(=O)/C=C/c3cccs3)sc2c1	7	-3	-19	15	48*	-5
O=C(Nc1ccc2ccccc2c1)c1ccccc1O	-6	1	-2	48	48*	-7
COc1cc(C=NNC(N)=O)cc(Br)c1OCc1ccc(C)cc1	·	·	1	·	·	·
CC(=NNc1nc(-c2ccccc2F)nc2ccccc12)c1ccccc1O	·	·	3	·	·	·
c1coc(-c2nnc(-c3ccc4c(c3)OCO4)o2)c1	-6	7	-181	·	·	5
COc1cc(C(=O)Oc2ccc(C=NNC(=O)c3ccncc3)cc2)cc(OC)c1OC	·	·	4	·	·	·
Cc1cc2cccc(C)c2nc1SCC(=O)NNC(=O)c1ccco1	-10	1	·	-4	52*	-7
Cc1nc(N)sc1-c1csc(Nc2ccc(Cl)cn2)n1	2	1	-4	19	76*	-3
COc1ccc(OC)c(/C=N/NC(=O)CCCC(=O)Nc2cccc(Br)c2)c1	2	6	·	9	70*	-5
O=C(NN=Cc1ccncc1)c1cccc(NN=Cc2ccncc2)c1	·	·	12	·	·	·
Cc1[nH]c2ccccc2c1/C=N/NC(=O)c1cccs1	-1	-1	·	11	74*	-6
CC(C)c1ccc(C=NNC(=O)CC(=O)NC2CCCCC2)cc1	·	·	4	·	·	·
CCCc1c(C(=O)NN=Cc2sccc2C)nnn1-c1nonc1N	·	·	3	·	·	·
COc1ccc(NC(=O)c2oc3ccccc3c2NC(=O)C2CC2)c(OC)c1	1	-1	1	4	55*	-5
COc1ccc(Nc2nc(-c3cccs3)cs2)cc1	6	-2	-9	·	49*	-3
CCC(C)Sc1nc2c(cnn2-c2ccccc2)c(=O)[nH]1 (configuration not stated)	7	-2	3	3	66*	-7
SMILES	PolyA inhibitor	A3A deaminase	UCH37 DUB inh	Arr AP2 block	AHR act	A3G deaminase
Cc1cc(O)ccc1NC(=S)NC(=O)c1cncc(Br)c1	3	-4	-1	-8	60*	0
Cc1ccc(NC(=O)c2cc(=O)[nH]c3ccccc23)cc1	-8	-2	3	10	76*	-4
CC1=Nn2c(nnc2-c2cc(-c3ccccc3)n[nH]2)SC1	-1	-1	4	3	79*	-9
COc1ccc(NC(=O)c2cc(-c3cc(C)cc(C)c3O)n[nH]2)cc1Cl	-1	-1	1	1	80*	0
Cc1ccc(-c2n[nH]c(=S)n2N=Cc2c(C)[nH]n(-c3ccccc3)c2=O)cc1	·	·	7	·	·	·
N#C/C(=C(/O)CCl)c1nc2c(s1)CCc1ccccc1-2	-11	-3	5	9	67*	20
CCc1cc2c(=O)c(-c3cscn3)coc2cc1O	0	-1	-8	-5	74*	6
COc1cccc(NC(=O)Cc2ccccc2)c1	22	-6	-1	1	13	-12
CC(=O)NNc1nc2ccccc2s1	-7	-2	3	3	20	-1
Fc1ccc(C=NN2CCN(Cc3ccccc3)CC2)cc1	·	·	2	·	·	·
